A selection: hits, their analogues and other compounds. The true share with any hit is near 1.9%.
Hck Nef HTS – blocks Nef-activated human Hck kinase. P08631. 220,000 compounds, 0.68% hits. inhibition, % at 20 µM. Recombinant Hck-YEEI plus Nef, Z-Lyte FRET kinase assay;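 active means Hck-Nef kinase inhibition above about 50%, limit read from the data; inactive means inhibition below that limit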;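 further: 0% = DMSO with Hck plus Nef and 100% = Hck alone without Nef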
Target sequence (P08631 whole entry, looked up): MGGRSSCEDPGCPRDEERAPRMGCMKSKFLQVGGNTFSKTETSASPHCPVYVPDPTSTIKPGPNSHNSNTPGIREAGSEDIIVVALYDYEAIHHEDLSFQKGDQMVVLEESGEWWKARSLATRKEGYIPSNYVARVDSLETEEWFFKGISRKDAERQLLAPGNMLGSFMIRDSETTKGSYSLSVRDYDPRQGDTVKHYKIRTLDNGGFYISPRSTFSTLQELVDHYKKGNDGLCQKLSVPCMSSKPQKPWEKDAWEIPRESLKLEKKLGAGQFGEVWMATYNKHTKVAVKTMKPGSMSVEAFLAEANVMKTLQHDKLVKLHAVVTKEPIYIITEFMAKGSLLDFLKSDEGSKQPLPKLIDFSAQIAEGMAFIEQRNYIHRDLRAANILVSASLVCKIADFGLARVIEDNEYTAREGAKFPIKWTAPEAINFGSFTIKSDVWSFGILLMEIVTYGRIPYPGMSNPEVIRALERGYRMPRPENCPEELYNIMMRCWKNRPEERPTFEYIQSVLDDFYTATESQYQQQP
RanGTP-Imp inh – inhibitors of RanGTP-importin-beta interaction, primary screen, biochemical, FRET, CFP-Ran, YFP-importin-beta, homogeneous. cell-free CFP-Ran/YFP-importin-beta FRET ratio. inhibition, % (no concentration beside the values). 300,000 compounds, 1.1% hits;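 active means more than half of the replicate wells show a fall in the fluorescence ratio signal beyond about 16%, limit read from the data, passing the limit was not always enough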;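 further: 0% = DMSO wells and 100% = Ran loaded with GDP instead of GTP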
Runt-CBFb FRET – blocks binding of human RUNX1 Runt domain to CBFb | Q01196+Q13951 | Cerulean-Runt/Venus-CBFb FRET ratio 530/480, 1 h | inhibition, % at 20 µM | 220,000 compounds, 0.46% hits | AID 1496;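 active means inhibition over about 50% at 20 µM in the single-dose screen, limit read from the data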;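 further: 0% = DMSO wells and 100% = excess unlabeled CBFb competitor control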
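Assay system: Cerulean-Runt domain / Medium: Tris 50 mM pH 7.5, KCl, K2SO4, 0.01% BSA / Timing: protein complex preformed 1 h, compound exposure 1 h, room temperature, dark / Measured by: FRET, excitation 422 nm, emission at 530 and 480 nm / Evaluation: loss of energy transfer signal / Control set: 5 µM unlabeled CBFb as full-inhibition high control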
Runt-SMMHC FRET – blocks binding of human RUNX1 Runt domain to CBFb-SMMHC; Q01196+Q13951; Cerulean-Runt/Venus-CBFb-SMMHC FRET ratio 530/480, 1 h; inhibition, % at 20 µM; 220,000 compounds, 0.74% hits; AID 1434;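 active means mean inhibition across duplicate retests at 20 µM reaching about 50%, limit read from the data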;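 further: 0% = DMSO wells and 100% = wells with excess untagged CBFb-SMMHC; inhibitors lower the FRET ratio by blocking Runt binding to CBFb-SMMHC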
* marks the source's active call; other numbers are inactive results; / = not tested or not shown.

SMILES	Hck Nef HTS	RanGTP-Imp inh	Runt-CBFb FRET	Runt-SMMHC FRET
O=S(=O)(c1cccs1)N1CCN(c2ccc(O)cc2)CC1	1.6	-0.9	12.9	4.3
O=C(N/N=C/c1c(O)n(Cc2ccccc2)c(=O)c2ccccc12)c1cccnc1	-25.4	-0.3	36.0	87.1*
Cc1ccc(/C=C/C(=O)NC(=S)Nc2ccc(S(=O)(=O)Nc3cc(C)on3)cc2)cc1	/	-0.1	/	/
c1ccc2c(Nc3nncs3)c3ccccc3nc2c1	26.0	59.4*	8.8	17.2
Cc1nn(C)c(Cl)c1CN1CCN(C2CCCCC2)C(CCO)C1 (stereo unspecified)	18.6	4.2	117.5*	-5.0
O=C(N/N=C\C=C\c1ccc2c(c1)OCO2)C1COc2cc3ccccc3cc2O1 (stereo unspecified)	3.5	18.7*	0.8	1.8
O=C(O)Cn1c(=O)c2c3c(sc2n(Cc2ccccc2F)c1=O)CCCC3	/	2.5	/	/
Cc1cc(C)c2nc(NCCCNC(=S)NCCCN(C)C)c(C#N)cc2c1	49.7	-2.5	80.8*	88.8*
S=C(Nc1ccc(Nc2ccccc2)cc1)Nc1ccccn1	94.4*	-1.6	15.8	6.6
CCOC(=O)c1c(S(=O)(=O)NCC(=O)Nc2ccc(OC)cc2)c(C)n(C)c1C	/	1.7	/	/
CC(=O)Nc1ccc(OCCC[n+]2ccccc2)cc1	16.4	16.6*	-1.4	-2.0
COc1ccc(Br)cc1C(=O)NC(=S)Nc1ccc(Cl)c(C(=O)O)c1	19.1	-1.4	1.3	-5.6
O=C1COc2ccc(S(=O)(=O)Nc3cccc(Cl)c3)cc2N1	/	1.7	/	/
O=C(NCc1cccc(Cl)c1)N1CCN(S(=O)(=O)c2ccccc2F)CC1	/	0.7	/	/
O=C(O)c1ccccc1-c1ccc(/C=C/c2cc(C(F)(F)F)[nH]c(=O)n2)o1	-91.0	-463.7	68.5*	87.4*
CN(C)S(=O)(=O)c1cccc(-c2nnc3n2CCCCC3)c1	9.7	-0.2	1.0	-1.6
CCC(=O)c1ccccc1OCCCCn1cncn1	/	0.4	/	/
COc1cc(OC)c2c(=O)c(OC)c(-c3ccc(OC)c(OC)c3)oc2c1	13.5	10.8	25.9	61.0*
CCC(C(=O)NCc1ccncc1)c1ccccc1 (stereo unspecified)	20.0	0.3	0.6	-2.0
CCc1c(C)c2ccc(O)c(CN3CCCC3)c2oc1=O	/	10.7	/	/
O=C(NC(Cc1ccccc1)C(=O)Oc1ccc2c(C(F)(F)F)cc(=O)oc2c1)OCc1ccccc1 (stereo unspecified)	0.8	36.9*	2.9	81.1*
Cc1ccc(Nc2[nH]c(=O)c3ccccc3c2C(=O)c2ccccc2)cc1	/	27.4*	/	/
Cc1cccn2c(=O)c3cc(C(=O)NCCc4ccccc4)c(=N)n(CCCn4ccnc4)c3nc12	60.8*	177.8*	8.7	81.6*
COC(=O)c1ccc(CNS(=O)(=O)c2ccc3ccccc3c2)cc1	/	-2.6	/	/
CC(C)c1ccc(NC(=O)CSc2nc3ccsc3c(=O)n2CCC(=O)O)cc1	/	-4.8	/	/
SMILES	Hck Nef HTS	RanGTP-Imp inh	Runt-CBFb FRET	Runt-SMMHC FRET
O=C(NCCN1CCOCC1)/C(=C/c1ccco1)NC(=O)c1ccccc1	/	0.4	/	/
CCC(C)n1c(NC(=O)c2ccccc2)c(C#N)c2nc3ccccc3nc21 (stereo unspecified)	11.6	20.7*	15.6	65.7*
O=c1c(Cl)c(Cl)cnn1Cc1nnc(-c2ccccc2Br)o1	26.6	-0.6	-2.2	-1.6
Cc1nnc(N(C)C(=O)c2ccccn2)s1	1.7	1.9	-0.7	-4.0
Cc1sc2nc3ccc(NCc4ccco4)nn3c(=O)c2c1C	3.2	7.4	6.2	60.4*
CCOC(=O)c1c(NC(=O)C2COc3ccccc3O2)sc2c1CCN(Cc1ccccc1)C2 (stereo unspecified)	3.1	90.4*	49.2	47.8
CC1=CC(c2ccccc2)n2nc(NS(=O)(=O)c3ccc(C)cc3)nc2N1 (stereo unspecified)	14.9	/	35.4	84.6*
N#CC12COC3(CCCCC3C1(C#N)C#N)OC2=N (stereo unspecified)	13.0	33.2*	0.6	18.4
CCN(CC)c1ccc2cc(-c3nc4ccccc4n3C)c(=O)oc2c1	8.7	125.8*	11.9	60.9*
Cc1cccc(NC(=O)CN2C(=O)S/C(=C\c3cccn3-c3cccc(C(=O)O)c3)C2=O)c1	72.3*	0.3	-1.3	1.0
CC(=O)Oc1ccc2cc(-c3nc4ccccc4n3C)c(=O)oc2c1	24.9	147.1*	11.4	38.0
CCC(C)/C=C/C1=CC2=C(Cl)C(=O)C3(C)OC(=O)C(C(=O)C(C)C(C)O)C3C2=CO1 (stereo unspecified)	-18.5	87.8*	12.5	85.4*

Screens as filed in PubChem BioAssay.
